Only some compounds are listed: those with a hit (about 4.9% of all), similar ones and a draw of the others.
STAT1 activator: activators of IFN-gamma induced STAT1 signaling. NIH 3T3 STAT1-luciferase reporter, luminescence; 100% = IFN-gamma alone, no compound. activation (% of control), % at 5.5 µM. 200,000 tested, 2.6% active;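 active = activation above the screen-wide mean activation plus 3 SD, cut at about 130% in these data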
STAT3 activator: activators of IL-6 induced STAT3 signaling; 190,000 tested, 0.91% active; U3A cells, IL-6 STAT3-luciferase reporter, luminescence; 100% = signal with IL-6 EC80 alone; activation (% of control), % at 5.6 µM;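 active = activation above the screen-wide mean of compound activation plus 3 SD, cut at about 130% in these data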
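Material: STAT3-luciferase reporter U3A cells; Probe or stimulus: IL-6 (33 ng/mL); Incubation: compound pre-incubation 1 h before IL-6, then 6 h stimulation at 37 °C; Technique: luminescence from STAT3-driven luciferase reporter; Evaluation: % activation versus median of IL-6-stimulated wells; Controls: IL-6-only high control.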
NF-kB neuron act: NF-kB expression increase, human neuronal cells; NF-kB reporter expression; hits give high values; fold change at 12.5 µM; 190,000 tested, 1.6% active; AID 1239; in the data active = fold change above about 3.3
STAT3 blocker: inhibitors of IL-6 induced STAT3 signaling | U3A cells, IL-6 STAT3-luciferase reporter, luminescence; host cell line lacks STAT1 | 190,000 tested, 0.89% active | inhibition, % at 5.5 µM;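 active = inhibition above the mean inhibition across all screened compounds plus 3 SD, cut at about 44% in these data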
APP 5'UTR act: APP 5'UTR luciferase reporter activation; SH-SY5Y APP 5'UTR luciferase reporter, luminescence; zero percent = DMSO vehicle wells; activation, % at 2 µM; 190,000 tested, 1% active; AID 1276;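 active = activation above a set limit, based on mean plus 3 SD of controls, cut at about 140% in these data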
STAT1 inh: inhibitors of IFN-gamma induced STAT1 signaling; AID 920; inhibition, % at 5.5 µM; 200,000 tested, 0.35% active; NIH 3T3 STAT1-luciferase reporter, luminescence;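 active = inhibition above a set limit, the mean inhibition across all tested compounds plus 3 SD, cut at about 34% in these data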
STAT1 activ conf: STAT1 activation, confirmation assay | shares compounds with STAT1 activator | NIH 3T3 STAT1-luciferase reporter, IFN-gamma potentiation, luminescence; 100% = IFN-gamma EC80 alone, no compound | activation (% of control), % at 5.7 µM | 1,200 tested, 97% active;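 active = activation above a set limit carried over from the earlier primary STAT1 screen, cut at about 140% in these data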
NFkB act STAT1ct: counter-screen for STAT1 activators: NF-kappaB activation; shares compounds with STAT1 activator; HEK293T NF-kB luciferase reporter, TNF-alpha stimulated, luminescence; 100% = TNF-alpha with vehicle only; activation (% of control), % at 5.7 µM; 1,200 tested, 43% active; AID 1306;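 active = activation above the mean of solvent-only control wells plus 3 SD, set per campaign, cut at about 130% in these data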;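 also: TNF-alpha given at a submaximal dose yielding about 80% of full reporter signal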
STAT3 act STAT1c: human STAT3 activation in STAT1 activator counter-screen; shares compounds with STAT1 activator; U3A cells STAT3-luciferase reporter, IL-6, luminescence; cells lack STAT1; 100 = IL-6 alone, no compound effect; activation (% of control), % at 5.7 µM; 1,200 tested, 46% active; AID 1316;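 active = activation above the solvent-only control well mean plus 3 SD, set per plate batch, cut at about 110% in these data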;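 also: higher means more STAT3 reporter activation so hits are non-selective activators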
Large screens that a line does not name were inactive (follow-up assays come after a bar, where shown).

CCn1c(COc2ccc3c(c2)CCCC3)nnc1SCC(=O)Nc1ccc(C(=O)OC)cc1	none
Clc1ccc2nc3c4ccccc4cnn3c2c1	STAT1 activator 166.0, NF-kB neuron act 7.98, APP 5'UTR act 217.1 | STAT1 activ conf 237.6 | NFkB act STAT1ct inactive | STAT3 act STAT1c 162.1
COc1ccccc1NC(=S)N(CCN1CCCCCC1)Cc1cccs1	none
COCCn1c(C)cc(C(=O)Cn2nc(C(=O)O)c3ccccc3c2=O)c1C	none
Cc1ccc(N=Nc2c(N)nn(-c3ccccc3)c2N)cc1	STAT1 activator 155, NF-kB neuron act 6 | STAT1 activ conf 180 | NFkB act STAT1ct 138 | STAT3 act STAT1c inactive
O=C(NNC(=O)c1cccc(O)c1)Nc1ccc([N+](=O)[O-])cc1	none
COc1ccccc1/C=C1\SC(=S)N(CC(=O)Nc2nnc(C)s2)C1=O	none
Cc1cnc(NC(=O)Nc2ccc(Cl)cc2)s1	STAT1 activator 296, NF-kB neuron act 26 | STAT1 activ conf 282 | NFkB act STAT1ct 138 | STAT3 act STAT1c 141
Cc1ccc(-c2cc3nc(C)cc(NCc4ccco4)n3n2)cc1	STAT1 activator 151, NF-kB neuron act 4.1, APP 5'UTR act 137 | STAT1 activ conf 172 | NFkB act STAT1ct inactive | STAT3 act STAT1c inactive
CCCc1cc(NC(=O)CCl)n(-c2ccccc2)n1	none
Cc1ccc(C)c(N2CCN(c3cnn(-c4nc5ccccc5s4)c(=O)c3Cl)CC2)c1	STAT1 activator 156 | STAT1 activ conf 182 | NFkB act STAT1ct inactive | STAT3 act STAT1c inactive
COc1ccc(-c2nc3ccc([N+](=O)[O-])cc3[nH]2)cc1	STAT1 activator 182, NF-kB neuron act 8.7, APP 5'UTR act 160 | STAT1 activ conf 251 | NFkB act STAT1ct inactive | STAT3 act STAT1c inactive
CCn1nc(C(=O)OCC(=O)N2CC(=O)Nc3ccccc32)c2ccccc2c1=O	none
C#Cc1ccc(CN2CCN(Cc3ccsc3)C(CCO)C2)cc1 (stereo unspecified)	none
COc1ccc(/C=C2\SC(=O)N(CCNC(=O)C3CC4C=CC3C4)C2=O)cc1 (stereo unspecified)	STAT1 activator 159, NF-kB neuron act 9.5, APP 5'UTR act 202 | STAT1 activ conf 146 | NFkB act STAT1ct 150 | STAT3 act STAT1c 134
O=C(O)c1ccc(NC(CSCc2ccccc2F)C(=O)O)c([N+](=O)[O-])c1 (stereo unspecified)	none
COc1cccc(-c2cn3nc4c(nc3n2)CCCC4)c1	STAT1 activator 160, NF-kB neuron act 3.6, APP 5'UTR act 170 | STAT1 activ conf 191 | NFkB act STAT1ct inactive | STAT3 act STAT1c inactive
CCc1c(C)[nH]c(C(=O)OCc2ccccc2)c1C	STAT1 activator 152 | STAT1 activ conf 146 | NFkB act STAT1ct inactive | STAT3 act STAT1c inactive
CN(C)/C=N/c1sc2c(c1C#N)CCCC2	none
O=C(N/N=C/C(Cl)=C/c1ccccc1)c1ccco1	STAT1 activator 156.4, NF-kB neuron act 4.27 | STAT1 activ conf 185.5 | NFkB act STAT1ct 133.7 | STAT3 act STAT1c inactive
CC1CCc2nc(/C(C#N)=C/c3ccncc3)sc2C1 (stereo unspecified)	STAT1 activator 151.7 | STAT1 activ conf 159.5 | NFkB act STAT1ct inactive | STAT3 act STAT1c inactive
O=C(c1ccccc1)C(Nc1ccccn1)c1ccccc1 (stereo unspecified)	none
CC(C)(C)c1ccc(/C=C/C(=O)N2CCCCC2)cc1	STAT1 activator 169, NF-kB neuron act 4.4 | STAT1 activ conf 166 | NFkB act STAT1ct 149 | STAT3 act STAT1c 128
COC(=O)Cc1ccc2sc(-c3ccccc3)nc2c1	STAT1 activator 156.7, NF-kB neuron act 9.21, APP 5'UTR act 172.8 | STAT1 activ conf 182.6 | NFkB act STAT1ct inactive | STAT3 act STAT1c inactive
CN(C)c1ccc(N=C/C=C2/N(C)c3ccccc3C2(C)C)cc1	STAT1 activator 173, APP 5'UTR act 164 | STAT1 activ conf inactive | NFkB act STAT1ct inactive | STAT3 act STAT1c inactive
COc1ccc(N(CC2CO2)S(=O)(=O)c2ccccc2)cc1 (stereo unspecified)	none
COc1ccc(-c2nc(CCl)cs2)cc1	none
Nc1ccc2oc(-c3cc(Br)ccc3Cl)nc2c1	none
Cc1ccc(NC(=O)c2cc(N3C(=O)CCC3=O)ccc2N2CCCCC2)cc1	none
CC12CCC(C(=O)Nc3ccccc3Cl)(C(Br)C1=O)C2(C)C (stereo unspecified)	none
COc1ccc(-c2ccn(-c3cccc(F)n3)n2)cc1	STAT1 activator 154, APP 5'UTR act 138 | STAT1 activ conf 178 | NFkB act STAT1ct inactive | STAT3 act STAT1c 122
N/C(=N\OC(=O)c1cccc(F)c1)c1ccccc1	STAT1 activator 165.8 | STAT1 activ conf 168.8 | NFkB act STAT1ct inactive | STAT3 act STAT1c 114.3
Cc1occc1C(=O)Nc1nnc(-c2cccs2)s1	STAT1 activator 157.2 | STAT1 activ conf 194.0 | NFkB act STAT1ct inactive | STAT3 act STAT1c 112.5
CCCCC(=O)Nc1cccc(-c2cn3ccccc3n2)c1	none
Cc1ccc2nc(-c3ccc(NC(=O)CCN4C(=O)c5ccccc5C4=O)cc3)sc2c1	STAT1 activator 160, NF-kB neuron act 7.4 | STAT1 activ conf 153 | NFkB act STAT1ct inactive | STAT3 act STAT1c inactive
CC1(C(=O)OCc2cc(=O)n3cc(Br)ccc3n2)CC1(Cl)Cl (stereo unspecified)	STAT1 activator 161 | STAT1 activ conf 168 | NFkB act STAT1ct inactive | STAT3 act STAT1c inactive
CCOc1ccc2nc(NC(=O)Nc3ccccc3)sc2c1	STAT1 activator 154.9, APP 5'UTR act 147.8 | STAT1 activ conf 224.0 | NFkB act STAT1ct 138.6 | STAT3 act STAT1c 114.6
Cc1cc(C)n(-c2ccc(C(=O)Nc3ccccn3)cc2)n1	STAT1 activator 156, NF-kB neuron act 4.1, APP 5'UTR act 142 | STAT1 activ conf 181 | NFkB act STAT1ct inactive | STAT3 act STAT1c inactive
COc1ccc(F)cc1S(=O)(=O)Nc1cccc(C(=O)O)c1	none
COc1ccc(S(=O)(=O)Nc2cc(Sc3ncn[nH]3)c(O)c3ccccc23)cc1	none
CC1CCc2c(sc(NC(=O)C3CCCO3)c2C#N)C1 (stereo unspecified)	STAT1 activator 154, NF-kB neuron act 4.6, APP 5'UTR act 144 | STAT1 activ conf 169 | NFkB act STAT1ct 134 | STAT3 act STAT1c 114
COc1ccc(C(=O)NCCSc2ccccc2)cc1	STAT1 activator 157, NF-kB neuron act 5.7 | STAT1 activ conf 193 | NFkB act STAT1ct inactive | STAT3 act STAT1c 112
Cc1ccc(NC(=O)c2c(C)nc3ccccn23)cc1C	STAT1 activator 154, NF-kB neuron act 3.8, APP 5'UTR act 168 | STAT1 activ conf 191 | NFkB act STAT1ct 139 | STAT3 act STAT1c inactive
